Measurements: ChEMBL document CHEMBL1144865, “N-aminoimidazole derivatives inhibiting retroviral replication via a yet unidentified mode of action” (J Med Chem, 2003)

Assays:
[1] = tested on: Human immunodeficiency virus 2; assay: Concentration required to inhibit the viral (HIV-2 ROD) cytopathic effect by 50% in MT-4 cells.; assay type: functional, organism-based, MT4
Procedure, shortened: (§1)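 Virus-infected MT-4 cells cultured with serial compound dilutions; viability measured 5 days after infection by MTT tetrazolium colorimetric read-out. The value is the concentration protecting 50% of cells from viral cytopathic effect. Averages ± SD from at least two independent experiments. HIV-2 and SIV stocks came from infected MT-4 culture supernatants.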

[2] = tested on: Simian immunodeficiency virus; assay: Concentration required to inhibit the viral (SIV mac251) cytopathic effect by 50% in MT-4 cells.; assay type: functional, organism-based, MT4; procedure, shortened: as §1
[3] = tested on: Human immunodeficiency virus 1; assay: Concentration required to inhibit the viral (HIV-1 NNRTI resistant strain) cytopathic effect by 50% in MT-4 cells.; assay type: functional, organism-based; conditions: Human immunodeficiency virus 1, MT4
Procedure, shortened: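 MT-4 cells infected with HIV-1(III_B)-derived strain S0561945 (K103N + Y181C RT mutations, NNRTI-resistant). Cultured with varying compound concentrations; viability read on day 5 post-infection by MTT tetrazolium colorimetry. Value is the concentration giving 50% protection against virus-induced cytopathic effect. Cytotoxicity measured in parallel on mock-infected cells at day 5. Averages ± SD from at least two independent experiments.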

[4] = tested on: Human immunodeficiency virus 1; assay: Concentration required to inhibit the viral (HIV-1 IIIB strain) cytopathic effect by 50% in MT-4 cells.; assay type: functional, organism-based; conditions: Human immunodeficiency virus 1, MT4; procedure, shortened: as §1
MT4 = assay: Concentration that reduced the MT-4 cell viability by 50%.; assay type: functional, Homo sapiens
Procedure, shortened: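 Mock-infected MT-4 cells, run in parallel with the antiviral assay, were exposed to compound. Viability on day 5 was read by MTT colorimetry. The value is the concentration lowering viability by 50%. Averages ± SD from at least two independent experiments.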

[5] = tested on: Human immunodeficiency virus 1; assay: Concentration required to inhibit the viral (HIV-1 NL4.3 strain) cytopathic effect by 50% in MT-4 cells.; assay type: functional, organism-based; conditions: Human immunodeficiency virus 1, MT4; procedure, shortened: as §1
[6] = Human immunodeficiency virus 2, MT4
[7] = Simian immunodeficiency virus, mac251, MT4

SMILES	IC50 [1, 6]	IC50 [2, 7]	IC50 [4]	IC50 [5]	IC50 ([1]; mt4)	IC50 ([2]; mt4)	IC50 [3]	CC50 (MT4; Homo sapiens, MT4)	CC50 (MT4)
COc1ccc(-c2c(C)nc(S)n2Nc2cccc(Cl)c2)cc1	> 38.7 µM	10.1 µM	> 38.7 µM	> 38.7 µM			> 38.7 µM	38.7 µM	
Cc1ncn(Nc2cccc(Cl)c2)c1C					> 214 µM	> 214 µM			214 µM
Cc1cc(C)cc(NN2C(S)=NC(C)C2c2ccccc2)c1 (stereo not drawn)	> 194 µM	> 194 µM	1.03 µM	0.87 µM			> 194 µM	194 µM	
Cc1nc(S)n(Nc2ccc(F)cc2)c1-c1ccccc1	> 220 µM	> 220 µM	> 220 µM	> 220 µM				220 µM	
CC1N=C(S)N(Nc2cccc(F)c2)C1c1ccccc1 (stereo not drawn)	> 108 µM	33.8 µM	> 108 µM	18.4 µM			≥ 43.4 µM	108 µM	
Cc1nc(S)n(Nc2cccc(Cl)c2)c1-c1ccc(Cl)cc1	> 40.8 µM	7.71 µM	> 40.8 µM	> 40.8 µM			> 40.8 µM	40.8 µM	
Cc1cccc(NN2C(S)=NC(C)C2c2cccc(C#N)c2)c1 (stereo not drawn)	> 45.6 µM	> 45.6 µM	> 45.6 µM	> 45.6 µM				45.6 µM	
Cc1nc(S)n(Nc2cccc(Cl)c2)c1-c1cccc(Br)c1	10.5 µM	1.75 µM	8.54 µM	5.6 µM			3 µM	44 µM	
COC(=O)c1cccc(C2C(C)N=C(S)N2Nc2cccc(Cl)c2)c1 (stereo not drawn)	> 67.4 µM	> 67.4 µM	> 67.4 µM	> 67.4 µM				67.4 µM	
CCc1ncn(Nc2cccc(C)c2)c1-c1ccccc1	> 27.9 µM	> 27.9 µM	> 27.9 µM	> 27.9 µM				27.9 µM	
COc1cccc(NN2C(S)=NC(C)C2c2ccccc2)c1 (stereo not drawn)	> 38 µM	> 38 µM	4.78 µM	9.79 µM			> 38 µM	38 µM	
CC1N=C(S)N(Nc2cccc(Cl)c2)C1c1cccc(C#N)c1 (stereo not drawn)	> 99.4 µM	> 99.4 µM	≥ 99.4 µM	42 µM			> 99.4 µM	99.4 µM	
Cc1nc(SCc2ccccc2)n(Nc2cccc(Cl)c2)c1-c1ccccc1	> 39.7 µM	> 39.7 µM	> 39.7 µM	> 39.7 µM				39.7 µM	
COc1cccc(Nn2cnc(C)c2-c2ccccc2)c1	> 34.4 µM	> 34.4 µM	> 34.4 µM	> 34.4 µM				34.4 µM	

Continued, in another order:

IC50 [1, 6]	IC50 [2, 7]	IC50 [4]	IC50 [5]	IC50 ([1]; mt4)	IC50 ([2]; mt4)	SMILES	IC50 [3]	CC50 (MT4; Homo sapiens, MT4)	CC50 (MT4)
> 48.8 µM	> 48.8 µM	> 48.8 µM	> 48.8 µM			COC(=O)C1N=C(S)N(Nc2cccc(Cl)c2)C1C (stereo not drawn)		48.8 µM	
> 260 µM	> 260 µM	> 260 µM	> 260 µM			Cc1ncn(Nc2cccc(Cl)c2)c1-c1cccc(C(N)=O)c1		260 µM	
> 191 µM	> 191 µM	> 191 µM	> 191 µM			CC1N=C(S)N(Nc2ccccc2)C1c1ccccc1 (stereo not drawn)		191 µM	
> 33.2 µM	> 33.2 µM	> 33.2 µM	> 33.2 µM			Cc1nc(S)n(Nc2cccc(Cl)c2)c1-c1ccc(Br)cc1		33.2 µM	
> 52.2 µM	> 52.2 µM					Cc1ncn(Nc2ccccc2)c1-c1ccccc1		52.2 µM	
> 190 µM	> 190 µM	> 190 µM	> 190 µM			COC(=O)C1C(C)N=C(S)N1Nc1cccc(Cl)c1 (stereo not drawn)		190 µM	
> 44.7 µM	> 44.7 µM	> 44.7 µM	> 44.7 µM			Cc1cccc(Nn2cnc(C)c2-c2cccc(C#N)c2)c1		44.7 µM	
> 181 µM	> 181 µM	> 181 µM	> 181 µM			CC1N=C(S)N(Nc2ccccc2)C1C (stereo not drawn)		181 µM	
> 360 µM	> 360 µM	> 360 µM	> 360 µM			Cc1cccc(NN2C(S)=NC(C)C2C)c1 (stereo not drawn)		360 µM	
> 53 µM	> 53 µM	> 53 µM	> 53 µM			CSc1ccc(NN2C(S)=NC(C)C2c2ccccc2)cc1 (stereo not drawn)		53 µM	
